In PubChem BioAssay:
Active and inactive are the calls of the source.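 The calls were made as follows: active = current rise at least 3 SD above the untreated control mean in each of two repeat wells; inactive = the rest.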

Target: Potassium voltage-gated channel subfamily KQT member 1 (Homo sapiens) (UniProt P51787)
Experiment: KCNQ1 activators by electrophysiology – IonWorks patch clamp, KCNQ1-CHO cells, orthogonal assay for KCNQ1 potentiator project, confirmation (AID 493184)
Details: automated patch clamp current, at 10 µM
Procedure, shortened: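 Probe or stimulus: depolarizing pulse to +40 mV from -90 mV; Material: CHO cells carrying KCNQ1; Compound: one dose, 10 µM final; Signal: automated voltage clamp, amphotericin B perforated patch; Read-out basis: percent current increase versus pre-compound level; Buffer or medium: pH 7.4 external bath; Replication: duplicates.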

Chain of Potassium voltage-gated channel subfamily KQT member 1 (Homo sapiens) (P51787 whole entry, looked up): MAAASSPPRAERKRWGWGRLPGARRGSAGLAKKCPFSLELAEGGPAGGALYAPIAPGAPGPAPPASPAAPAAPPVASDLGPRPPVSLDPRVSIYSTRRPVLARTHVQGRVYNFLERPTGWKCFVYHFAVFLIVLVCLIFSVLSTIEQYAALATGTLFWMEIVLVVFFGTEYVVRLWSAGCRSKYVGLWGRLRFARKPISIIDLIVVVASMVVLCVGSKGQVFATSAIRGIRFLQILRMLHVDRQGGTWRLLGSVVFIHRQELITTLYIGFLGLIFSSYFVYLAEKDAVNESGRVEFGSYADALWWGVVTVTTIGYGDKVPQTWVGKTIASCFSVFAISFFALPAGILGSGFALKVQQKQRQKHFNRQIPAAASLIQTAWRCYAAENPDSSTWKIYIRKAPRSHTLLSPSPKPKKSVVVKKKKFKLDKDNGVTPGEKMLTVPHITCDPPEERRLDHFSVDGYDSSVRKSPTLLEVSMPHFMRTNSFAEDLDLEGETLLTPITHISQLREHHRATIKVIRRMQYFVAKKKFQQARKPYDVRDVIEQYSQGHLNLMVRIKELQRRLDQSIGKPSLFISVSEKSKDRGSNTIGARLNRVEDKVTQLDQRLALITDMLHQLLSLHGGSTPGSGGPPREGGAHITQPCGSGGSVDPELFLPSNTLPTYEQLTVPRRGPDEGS

outcome, inactive:
C/C(Cl)=C\Cn1c(O)c(N=NC(N)=S)c2cc(Br)ccc21
Cc1ccccc1C([O-])=Nc1ccc[n+](-c2nc3ccccc3nc2NS(=O)(=O)c2ccccc2)c1
COc1ccc(-c2nc(CS(=O)CC(=O)NC3CCCC3)c(C)o2)cc1OC (stereo not given)
Cc1ccc(N2C(=O)N3[C@H](c4ccc(F)cc4)[C@@H]4C(=O)N(C5CCCCC5)C(=O)[C@@H]4[C@]3(Cc3ccccc3)C2=O)cc1
CCn1c(CSc2nc3ccccc3n2C)nc2ccccc21
CN(C)CCCC1(O)c2ccccc2C=Cc2ccccc21
N#CC1=C(Nc2ccccc2)SC=C(c2ccc(Br)cc2)N=C1N1CCOCC1
O=C(NC(=S)Nc1nc2c(s1)CSc1ccccc1-2)c1ccccc1
CC(C)Cc1c2c([nH]c(=S)c1C#N)CCCC2
Nc1c(Cl)cc(C2=NCCn3nc4cc(C(F)(F)F)ccc4c32)cc1Cl
COc1ccc(/C=N\NC(=S)SCN2C(=O)C3CCC(C)(C2=O)C3(C)C)cc1 (stereo not given)
C1=Nc2ccccc2CN1c1ccccc1
Cc1ccc(-c2cc(C(=O)NCc3ccccn3)c3ccccc3n2)cc1C
COc1ccc(S(=O)(=O)NCCCN2CCOCC2)cc1F
O=C(NC(=S)Nc1ccccc1N1CCCC1)c1ccc([N+](=O)[O-])cc1
CC(c1ccccc1C(O)(c1ccccc1)c1ccccc1)N(C)C (stereo not given)
COc1ccc(/C=C2/S/C(=N/N=C3\CC4CCC3(C)C4(C)C)NC2=O)cc1 (stereo not given)
Cc1cccc(NC(=O)Nc2ccc(OCc3ccccc3)cc2)n1
Cc1nn(CC2CC2)c(=O)n1-c1ccc(F)cc1
CC1CCc2sc3nc(N4CCN(CCO)CC4)n4ncnc4c3c2C1 (stereo not given)
CCSc1nnc(NC(=O)C2C3C=CC(C3)C2C(=O)O)s1 (stereo not given)
COc1ccc(NC(=S)NC(=O)c2csnn2)cc1
COc1ccc(CCNC(=O)c2c(C)nc3ccccn23)cc1
COc1ccccc1CNC(=O)c1oc2ccc(S(=O)(=O)N3CCOCC3)cc2c1C
CC(C)(C)NC(=O)C(=O)NNC(=O)C12CC3CC(CC(C3)C1)C2
OCCN1CCN(C2CCC(c3ccc(F)cc3)c3ccc(F)cc32)CC1 (stereo not given)
Cc1cc(C(=O)CSc2nnc(N)s2)c(C)n1C1CC1
O=C(NCc1ccco1)c1ccc(=O)oc1
COc1ccc2c(-c3ccccc3)cc(=S)[nH]c2c1
CCOC(=O)c1c(NC(=S)NC)sc2c1CC(C)(C)SC2
CCOc1ccc(-n2cc(-c3ccccc3)c3c(=S)nc[nH]c32)cc1
O=C(N/N=C/c1cccnc1)c1ccco1
COc1ccc(CCC(=O)NCCOc2ccc(C)cc2)cc1
S=c1[nH]cnc2sc(-c3ccccc3)cc12
CCCCCc1ccc(C(=O)CCCC)c(=S)[nH]1
O=Cc1cc2ccccc2nc1SCCCF
Cn1nc(SCC(=O)O)sc1=S
CC(=O)c1c(-c2ccccc2)c2cc([N+](=O)[O-])ccc2[nH]c1=O
COCCn1c(=S)[nH]c2sc3c(c2c1=O)CCC(C)C3 (stereo not given)
Cc1ccc(C(=O)CC(=O)c2cccc(F)c2)c(O)c1
